pIC50, pKd: −log10 of the molar value. In brackets after ≈: the same amount, converted by molar mass.
Experiments:
[1] = biological target: T1, Dual specificity tyrosine-phosphorylation-regulated kinase 1A (Homo sapiens, UniProt Q13627); assay: Displacement of Kinase tracer 236 from biotinylated DYRK1A (unknown origin) expressed in Escherichia coli BL21 (DE3) incubated for 1.5 hrs by TR-FRET assay
[2] = biological target: Glycogen synthase kinase-3 beta (Homo sapiens) (UniProt P49841); assay: Inhibition of wild-type human full length GSK3B (M1 to T433 residues) expressed in mammalian expression system assessed as remaining activity at 1 uM by Kinomescan method relative to control
Summary of the method: (§1)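 KINOMEscan competition binding panel run with inhibitor at 1 μM; read-out is remaining kinase activity (percent of control).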

[3] = biological target: T2, Dual specificity tyrosine-phosphorylation-regulated kinase 2 (Homo sapiens) (UniProt Q92630); assay: Inhibition of wild-type human full length DYRK2 (M1 to S528 residues) expressed in mammalian expression system assessed as remaining activity at 1 uM by Kinomescan method relative to control; summary of the method: as §1
T2 sequence (whole entry): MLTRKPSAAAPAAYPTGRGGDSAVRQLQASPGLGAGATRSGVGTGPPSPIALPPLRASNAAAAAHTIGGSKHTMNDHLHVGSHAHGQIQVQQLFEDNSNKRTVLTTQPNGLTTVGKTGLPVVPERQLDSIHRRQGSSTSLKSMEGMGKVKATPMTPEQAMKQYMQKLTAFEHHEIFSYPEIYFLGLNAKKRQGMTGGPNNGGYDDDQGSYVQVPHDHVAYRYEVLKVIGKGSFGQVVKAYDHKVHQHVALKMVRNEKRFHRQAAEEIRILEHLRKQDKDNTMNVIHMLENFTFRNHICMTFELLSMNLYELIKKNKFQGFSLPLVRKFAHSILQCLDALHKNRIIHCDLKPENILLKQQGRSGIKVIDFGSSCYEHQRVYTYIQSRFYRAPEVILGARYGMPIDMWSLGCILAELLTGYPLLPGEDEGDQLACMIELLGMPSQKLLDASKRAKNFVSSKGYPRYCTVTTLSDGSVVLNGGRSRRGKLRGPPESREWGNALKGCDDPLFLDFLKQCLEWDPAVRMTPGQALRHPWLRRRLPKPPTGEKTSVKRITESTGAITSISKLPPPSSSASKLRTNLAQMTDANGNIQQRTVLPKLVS

[4] = biological target: Dual specificity protein kinase CLK3 (Homo sapiens) (UniProt P49761); assay: Inhibition of wild-type human full length CLK3 (M1 to R490 residues) expressed in bacterial expression system assessed as remaining activity at 1 uM by Kinomescan method relative to control; summary of the method: as §1
[5] = Metabolic stability in human liver microsomes; format: ADME, Microsome; conditions: read-out: Stabilty
[6] = biological target: Dual specificity protein kinase CLK2 (Homo sapiens) (UniProt P49760); assay: Inhibition of wild-type human partial length CLK2 (D144 to R498 residues) expressed in bacterial expression system assessed as remaining activity at 1 uM by Kinomescan method relative to control; summary of the method: as §1
[7] = Metabolic stability in rat liver microsomes; format: ADME, Microsome; conditions: read-out: Stabilty
[8] = biological target: Dual specificity tyrosine-phosphorylation-regulated kinase 1B (Homo sapiens) (UniProt Q9Y463); assay: Inhibition of wild-type human full length DYRK1B (M1 to S629 residues) expressed in bacterial expression system assessed as remaining activity at 1 uM by Kinomescan method relative to control; summary of the method: as §1
[9] = biological target: Cyclin-dependent kinase 2 (Homo sapiens) (UniProt P24941); assay: Inhibition of wild-type human full length CDK2 (M1 to L298 residues) expressed in bacterial expression system assessed as remaining activity at 1 uM by Kinomescan method relative to control; summary of the method: as §1
[10] = Thermodynamic solubility of the compound at pH 6.8; format: physicochemical; conditions: buffer, read-out: Therm_solubility
Summary of the method: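 Thermodynamic solubility measured at pH 6.8 in a single experiment, reported in […].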

[11] = biological target: Dual specificity protein kinase CLK1 (Homo sapiens, UniProt P49759); assay: Inhibition of wild-type human full length CLK1 (M1 to I484 residues) expressed in bacterial expression system assessed as remaining activity at 1 uM by Kinomescan method relative to control; summary of the method: as §1
[12] = biological target: T1, Dual specificity tyrosine-phosphorylation-regulated kinase 1A; assay: Binding affinity to biotinylated DYRK1A (unknown origin) expressed in Escherichia coli BL21 (DE3) assessed as dissociation constant measured up to 5 min by SPR method

Sequence of Dual specificity protein kinase CLK1 (P49759 whole entry, looked up, the tested form may be a part): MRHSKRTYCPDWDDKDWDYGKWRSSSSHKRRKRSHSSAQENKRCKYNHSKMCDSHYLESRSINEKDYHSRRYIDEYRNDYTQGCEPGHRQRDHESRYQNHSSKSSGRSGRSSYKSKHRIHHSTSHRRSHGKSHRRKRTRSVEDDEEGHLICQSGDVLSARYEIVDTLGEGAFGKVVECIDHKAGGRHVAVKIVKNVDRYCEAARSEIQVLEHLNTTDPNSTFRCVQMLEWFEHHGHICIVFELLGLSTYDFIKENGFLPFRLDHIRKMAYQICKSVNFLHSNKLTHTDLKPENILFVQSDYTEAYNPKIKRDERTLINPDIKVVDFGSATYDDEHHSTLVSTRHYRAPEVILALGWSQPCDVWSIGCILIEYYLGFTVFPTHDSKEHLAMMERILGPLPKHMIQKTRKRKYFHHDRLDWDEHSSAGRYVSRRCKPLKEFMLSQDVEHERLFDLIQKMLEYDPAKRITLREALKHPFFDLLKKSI
Sequence of Glycogen synthase kinase-3 beta (Homo sapiens) (P49841 whole entry, looked up, the tested form may be a part): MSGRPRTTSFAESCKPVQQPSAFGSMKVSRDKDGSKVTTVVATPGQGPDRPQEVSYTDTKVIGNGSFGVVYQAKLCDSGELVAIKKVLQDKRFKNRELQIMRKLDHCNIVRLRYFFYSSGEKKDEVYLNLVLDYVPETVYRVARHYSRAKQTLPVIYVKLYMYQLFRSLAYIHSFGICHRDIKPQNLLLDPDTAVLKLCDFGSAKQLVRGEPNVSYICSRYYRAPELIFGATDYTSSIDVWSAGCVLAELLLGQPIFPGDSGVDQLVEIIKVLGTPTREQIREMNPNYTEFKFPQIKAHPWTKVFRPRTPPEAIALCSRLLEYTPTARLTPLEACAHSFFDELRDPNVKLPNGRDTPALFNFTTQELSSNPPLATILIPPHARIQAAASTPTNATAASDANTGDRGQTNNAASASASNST
Sequence of Dual specificity protein kinase CLK2 (Homo sapiens) (P49760 whole entry, looked up, the tested form may be a part): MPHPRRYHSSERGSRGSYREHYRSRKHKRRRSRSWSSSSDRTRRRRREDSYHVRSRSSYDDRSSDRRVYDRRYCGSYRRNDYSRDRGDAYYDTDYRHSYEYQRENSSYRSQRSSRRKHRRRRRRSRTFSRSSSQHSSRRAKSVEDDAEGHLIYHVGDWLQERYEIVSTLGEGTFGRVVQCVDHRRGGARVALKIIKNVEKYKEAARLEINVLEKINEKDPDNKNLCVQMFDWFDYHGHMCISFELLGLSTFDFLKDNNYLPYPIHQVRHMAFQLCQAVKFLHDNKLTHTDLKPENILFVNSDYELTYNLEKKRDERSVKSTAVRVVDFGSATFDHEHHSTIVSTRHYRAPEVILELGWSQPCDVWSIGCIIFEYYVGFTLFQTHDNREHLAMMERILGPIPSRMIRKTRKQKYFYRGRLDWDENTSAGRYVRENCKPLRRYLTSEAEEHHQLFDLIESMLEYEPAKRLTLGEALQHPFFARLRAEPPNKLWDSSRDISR
Sequence of Dual specificity protein kinase CLK3 (Homo sapiens) (P49761 whole entry, looked up, the tested form may be a part): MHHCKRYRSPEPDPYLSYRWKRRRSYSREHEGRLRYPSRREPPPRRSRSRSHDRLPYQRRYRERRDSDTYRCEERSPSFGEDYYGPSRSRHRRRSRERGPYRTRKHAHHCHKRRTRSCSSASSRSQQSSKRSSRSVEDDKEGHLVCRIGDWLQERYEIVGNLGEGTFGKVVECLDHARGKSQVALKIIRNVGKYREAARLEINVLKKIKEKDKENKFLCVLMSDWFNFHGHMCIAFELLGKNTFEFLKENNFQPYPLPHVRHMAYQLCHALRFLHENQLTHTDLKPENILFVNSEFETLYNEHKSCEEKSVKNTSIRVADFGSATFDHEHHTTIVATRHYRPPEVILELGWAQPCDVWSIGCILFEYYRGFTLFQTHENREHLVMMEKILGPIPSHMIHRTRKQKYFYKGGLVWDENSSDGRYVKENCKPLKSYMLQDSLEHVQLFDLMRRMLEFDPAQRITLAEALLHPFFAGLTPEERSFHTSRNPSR
Sequence of Dual specificity tyrosine-phosphorylation-regulated kinase 1B (Homo sapiens) (Q9Y463 whole entry, looked up, the tested form may be a part): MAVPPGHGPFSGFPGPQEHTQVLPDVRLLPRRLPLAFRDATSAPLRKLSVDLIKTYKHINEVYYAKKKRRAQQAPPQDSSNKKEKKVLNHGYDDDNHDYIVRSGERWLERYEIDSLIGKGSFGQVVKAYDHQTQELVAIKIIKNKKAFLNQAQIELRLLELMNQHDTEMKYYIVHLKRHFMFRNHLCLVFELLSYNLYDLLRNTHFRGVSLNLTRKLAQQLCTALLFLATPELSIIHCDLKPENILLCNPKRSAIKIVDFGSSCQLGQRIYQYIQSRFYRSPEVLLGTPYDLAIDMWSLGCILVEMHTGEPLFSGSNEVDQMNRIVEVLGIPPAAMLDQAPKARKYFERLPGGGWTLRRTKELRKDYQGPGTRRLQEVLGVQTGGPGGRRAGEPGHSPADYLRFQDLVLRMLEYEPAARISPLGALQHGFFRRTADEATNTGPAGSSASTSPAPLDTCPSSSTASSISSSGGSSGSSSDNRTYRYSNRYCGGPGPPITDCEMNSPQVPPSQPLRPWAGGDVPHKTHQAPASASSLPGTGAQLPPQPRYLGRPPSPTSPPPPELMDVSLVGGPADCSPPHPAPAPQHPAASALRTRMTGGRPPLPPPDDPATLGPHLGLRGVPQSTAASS

With `c1cnn2ncc(-c3ccnc(N4CCC5(CCOC5)C4)n3)c2c1` (stereo unspecified) the pIC50 [1] was 6.57.

`CN(CCCC(F)(F)F)c1nccc(-c2cnn3ncccc23)n1` showed a pIC50 [1] of 7.00.

`COc1ccc2c(-c3ccnc(N(C)C)n3)cnn2n1` showed a pIC50 [1] of 5.58.

Work on `CC(C)c1cc(-c2cnn3ncccc23)nc(N(C)C)n1` yielded a pIC50 [1] of 4.72.

Molecule `COc1cc(-c2cnn3ncccc23)nc(N(C)C)n1` has a pIC50 [1] of under 4.00.

In the case of `C[C@H]1CCN(c2nccc(-c3cnn4ncccc34)n2)C1`, the Activity [2] was 77%, the Activity [3] was 15% and the Activity [4] was 88%. The microsomal CLint [5] was 378 µL/min/mg, the Activity [6] was 16% and the microsomal CLint [7] was 448 µL/min/mg. For the same molecule, the Activity [8] was 7.2%, the pIC50 [1] was 6.94 and the Activity [9] was 100%. It also gave a solubility thermodynamic [10] of 20 µg/mL (≈ 71.3 µM) and an Activity [11] of 17%.

`Cc1ccnn2ncc(-c3ccnc(N(C)C)n3)c12` gave a pIC50 [1] of 6.14.

Molecule `Nc1nccc(-c2cnn3ncccc23)n1` has a pIC50 [1] of 6.28 and a pKd [12] of 6.87.

`N[C@H]1CCN(c2nccc(-c3cnn4ncccc34)n2)C1` gave an Activity [2] of 100%, an Activity [3] of 29% and an Activity [4] of 95%. For the same molecule, the microsomal CLint [5] was 199 µL/min/mg, the Activity [6] was 72% and the microsomal CLint [7] was 48 µL/min/mg. The Activity [8] was 18%, the Activity [9] was 100% and the solubility thermodynamic [10] was 1920 µg/mL (≈ 6820 µM). The Activity [11] was 36%.

For `CC1(C)CCN(c2nccc(-c3cnn4ncccc34)n2)C1`, the pIC50 [1] was 6.37.

For `c1cnn2ncc(-c3ccnc(N4CC5CC5C4)n3)c2c1` (stereo unspecified), the pIC50 [1] was 6.51.

`Cc1nn2ncccc2c1-c1ccnc(N(C)C)n1` gave a pIC50 [1] of 4.51.

Work on `CC1CCCN1c1nccc(-c2cnn3ncccc23)n1` (stereo unspecified) yielded an Activity [2] of 92%, an Activity [3] of 66% and an Activity [4] of 100%. For the same molecule, the microsomal CLint [5] was 328 µL/min/mg, the Activity [6] was 61% and the microsomal CLint [7] was 929 µL/min/mg. It also gave an Activity [8] of 81%, a pIC50 [1] of 6.96 and an Activity [9] of 100%. For the same molecule, the solubility thermodynamic [10] was 10 µg/mL (≈ 35.7 µM) and the Activity [11] was 71%.

With `CN(C)c1nccc(-c2cn(C)c3cnccc23)n1` the pIC50 [1] was 6.01.

Molecule `CCCN(c1nccc(-c2cnn3ncccc23)n1)C(C)C` has a pIC50 [1] of 6.12.

`CC1CCN(c2nccc(-c3cnn4ncccc34)n2)C1` (single isomer, unassigned) [listing 1 of 2 here] gave a microsomal CLint [5] of 389 µL/min/mg, a microsomal CLint [7] of 184 µL/min/mg and a pIC50 [1] of 6.83. It also gave a solubility thermodynamic [10] of 50 µg/mL (≈ 178 µM).

Molecule `CN(C)c1nc2c(c(-c3cnn4ncccc34)n1)COC2` has a pIC50 [1] of 5.13.

With `CC(C)N(c1nccc(-c2cnn3ncccc23)n1)C1CC1` the pIC50 [1] was 5.92.

Molecule `CC1CCN(c2nccc(-c3cnn4ncccc34)n2)C1` (single isomer, unassigned) [listing 2 of 2 here] has an Activity [2] of 100%, an Activity [3] of 25% and an Activity [4] of 73%. It also gave an Activity [6] of 15%, an Activity [8] of 9.1% and an Activity [9] of 95%. The Activity [11] was 16%.

In the case of `c1cnn2ncc(-c3ccnc(N4CCC5CNCC54)n3)c2c1` (stereo unspecified), the pIC50 [1] was 5.78.

With `Cc1ccc2c(-c3ccnc(N(C)C)n3)cnn2n1` the pIC50 [1] was 6.06.

For `CN(C)c1nccc(-c2cnn3ccccc23)n1`, the pIC50 [1] was 6.05.

With `CN(C)c1ncc(Br)c(-c2cnn3ncccc23)n1` the pIC50 [1] was 5.80.

In the case of `Cc1cc(-c2cnn3ncccc23)nc(N(C)C)n1`, the pIC50 [1] was 4.93.

`CN(C)c1ncc(Cl)c(-c2cnn3ncccc23)n1` showed a pIC50 [1] of 6.48 and a pKd [12] of 6.02.

Molecule `COc1ccnn2ncc(-c3ccnc(N(C)C)n3)c12` has an Activity [2] of 100%, an Activity [3] of 24% and an Activity [4] of 83%. The microsomal CLint [5] was 89 µL/min/mg, the Activity [6] was 12% and the microsomal CLint [7] was 77 µL/min/mg. It also gave an Activity [8] of 0.7%, a pIC50 [1] of 6.86 and an Activity [9] of 100%. The solubility thermodynamic [10] was 70 µg/mL (≈ 259 µM) and the Activity [11] was 7.8%.

Work on `CN(C)c1nccc(-c2cnc3cccnn23)n1` yielded a pIC50 [1] of 4.26.

Molecule `Cc1cccc(N(C)c2nccc(-c3cnn4ncccc34)n2)c1` has a microsomal CLint [7] of 784 µL/min/mg and a pIC50 [1] of 7.10.

`CNc1nccc(-c2cnn3ncccc23)n1` gave a pIC50 [1] of 6.74 and a pKd [12] of 7.26.

From ChEMBL document CHEMBL4808225, “Discovery and Characterization of Selective and Ligand-Efficient DYRK Inhibitors” (J Med Chem, 2021)
